Data on 7 compounds can be found in ChEMBL document CHEMBL1125826, “Synthesis and biological activity of 5-amino- and 5-hydroxyquinolones, and the overwhelming influence of the remote N1-substituent in determining the structure-activity relationship” (1991).

In brackets after ≈: the same amount, converted by molar mass.

Common to all, as to type: functional
The subject of test [1] is Staphylococcus aureus. The test is described as follows: Antibacterial activity was determined against gram positive organism, Staphylococcus aureus H228. The following applies: Staphylococcus aureus; read-out: MIC. A digest of the protocol:
(§1)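 MIC (µg/mL) by standard microtitration against a panel of 10 Gram-positive and Gram-negative organisms; values averaged from multiple experiments.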

Test [2] relates to Bacteria. In words: MIC ratio measured as the mean MICs of gram-negative bacteria. An outline of the steps:
(§2)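 Geometric mean of the microtitration MICs (µg/mL) over the Gram-negative organisms, and separately over the Gram-positive organisms, of the 10-strain panel; individual MICs averaged from multiple experiments.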

Another test relates to Enterococcus faecalis. In words: Antibacterial activity was determined against gram positive organism, Streptococcus faecalis MGH-2. The following applies: Enterococcus faecalis; read-out: MIC. An outline of the steps: as §1
Test [3] deals with Bacteria. In words: Antibacterial activity was determined against gram negative organism, Providencia rettgeri. M1771. The following applies: Bacteria; read-out: MIC. An outline of the steps: as §1
The subject of a further test is Streptococcus pneumoniae. The test is described as follows: Antibacterial activity was determined against gram positive organism, Streptococcus pneumoniae SV-1. As to conditions: Streptococcus pneumoniae; read-out: MIC. An outline of the steps: as §1
Test [4] deals with DNA gyrase (Escherichia coli) (UniProt P0AES6+P0AES4). In words: Minimum inhibitory concentration against Escherichia coli DNA-gyrase in supercoiling assay.
Another test has as its system Enterobacter cloacae. The test is described as follows: Antibacterial activity was determined against gram negative organism, Enterobacter cloacae MA2646. As to conditions: Enterobacter cloacae; read-out: MIC.
Test [5] deals with Bacteria. In words: MIC ratio measured as the mean MICs of gram-positive bacteria. A digest of the protocol:
as §2

A further test deals with Pseudomonas aeruginosa. The test is described as follows: Antibacterial activity was determined against gram negative organism, Pseudomonas aeruginosa UI-18. The following applies: Pseudomonas aeruginosa; read-out: MIC. A digest of the protocol:
as §1

In another test the test system is Klebsiella pneumoniae. In words: Antibacterial activity was determined against gram negative organism, Klebsiella pneumoniae MGH-2. As to conditions: Klebsiella pneumoniae; read-out: MIC. An outline of the steps: as §1
The test system of a further test is Streptococcus pyogenes. The test is described as follows: Antibacterial activity was determined against gram positive organism, Streptococcus pyogenes C203. The following applies: Streptococcus pyogenes; read-out: MIC. An outline of the steps:
as §1

The next test concerns Escherichia coli. In words: Antibacterial activity was determined against gram negative organism, Escherichia coli vogel. The following applies: Escherichia coli; read-out: MIC. A digest of the protocol:
as §1

Test [6] relates to Staphylococcus aureus. In words: Antibacterial activity was determined against gram positive organism, Staphylococcus aureus UC76. An outline of the steps: as §1
Setting [7] is: Staphylococcus aureus, read-out: MIC.

On to `CCNCC1CCN(c2cc3c(c(N)c2F)c(=O)c(C(=O)O)cn3CC)C1` (stereo unspecified), for which the MIC came out at 0.8 µg/mL (≈ 2.13 µM) in the test on Staphylococcus aureus [1]; 0.8 µg/mL (≈ 2.13 µM) in the test on Enterococcus faecalis; 12.5 µg/mL (≈ 33.2 µM) in the test on Bacteria [3]; 0.4 µg/mL (≈ 1.06 µM) in the test on Streptococcus pneumoniae; 7.5 µg/mL (≈ 19.9 µM) in test [4]; 1.6 µg/mL (≈ 4.25 µM) with Enterobacter cloacae. Further, the MIC is 25 µg/mL (≈ 66.4 µM) with Pseudomonas aeruginosa; 3.1 µg/mL (≈ 8.24 µM) with Klebsiella pneumoniae; 0.8 µg/mL (≈ 2.13 µM) in the test with Streptococcus pyogenes; 0.8 µg/mL (≈ 2.13 µM) in the test with Escherichia coli; 0.1 µg/mL (≈ 0.266 µM) in the test on Staphylococcus aureus [6] (setting [7]). Also, in the test on Bacteria [2], the Geometric mean MIC over Gram-negative bacteria (µg/mL) was found to be 4.15. Further, in the test with Bacteria [5], the “Geometric mean MIC over Gram-positive bacteria (µg/mL)” value stood at 0.46.

For the compound `CCn1cc(C(=O)O)c(=O)c2cc(F)c(N3CCC(N)C3)cc21` (stereo unspecified), the MIC was determined as 0.8 µg/mL (≈ 2.51 µM) with Staphylococcus aureus [1]; 0.8 µg/mL (≈ 2.51 µM) in the test with Enterococcus faecalis; 0.2 µg/mL (≈ 0.626 µM) in the test with Bacteria [3]; 0.4 µg/mL (≈ 1.25 µM) with Streptococcus pneumoniae; 2.5 µg/mL (≈ 7.83 µM) in test [4]; 0.1 µg/mL (≈ 0.313 µM) in the test on Enterobacter cloacae. In addition, the MIC was found to be 0.8 µg/mL (≈ 2.51 µM) in the test on Pseudomonas aeruginosa; 0.2 µg/mL (≈ 0.626 µM) with Klebsiella pneumoniae; 0.4 µg/mL (≈ 1.25 µM) in the test on Streptococcus pyogenes; 0.1 µg/mL (≈ 0.313 µM) in the test on Escherichia coli; 0.1 µg/mL (≈ 0.313 µM) with Staphylococcus aureus [6]. Also, the Geometric mean MIC over Gram-negative bacteria (µg/mL) with Bacteria [2] came to 0.13. For the same compound, in the test on Bacteria [5], the “Geometric mean MIC over Gram-positive bacteria (µg/mL)” value amounted to 0.4.

As to `CCn1cc(C(=O)O)c(=O)c2cc(F)c(N3CC(C)NC(C)C3)cc21` (stereo unspecified), the MIC in the test with Staphylococcus aureus [1] is 1.6 µg/mL (≈ 4.61 µM); with Enterococcus faecalis it was 1.6 µg/mL (≈ 4.61 µM); in the test with Bacteria [3], 0.8 µg/mL (≈ 2.3 µM); in the test with Streptococcus pneumoniae, 1.6 µg/mL (≈ 4.61 µM); in test [4], 2.5 µg/mL (≈ 7.2 µM); with Enterobacter cloacae, 0.2 µg/mL (≈ 0.576 µM). Moreover, the MIC in the test on Pseudomonas aeruginosa was determined as 6.3 µg/mL (≈ 18.1 µM); with Klebsiella pneumoniae, 0.4 µg/mL (≈ 1.15 µM); in the test on Streptococcus pyogenes it was 1.6 µg/mL (≈ 4.61 µM); in the test on Escherichia coli it was 0.2 µg/mL (≈ 0.576 µM); in the test on Staphylococcus aureus [6] it was 0.4 µg/mL (≈ 1.15 µM). For the same compound, the Geometric mean MIC over Gram-negative bacteria (µg/mL) with Bacteria [2] is 0.6. In addition, the “Geometric mean MIC over Gram-positive bacteria (µg/mL)” value in the test with Bacteria [5] came out at 1.21.

As to `CCn1cc(C(=O)O)c(=O)c2cc(F)c(N3CCNCC3)c(F)c21`, the MIC in the test with Staphylococcus aureus [1] stood at 1.6 µg/mL (≈ 4.74 µM); with Enterococcus faecalis it was 1.6 µg/mL (≈ 4.74 µM); in the test on Bacteria [3] it was 0.2 µg/mL (≈ 0.593 µM); in the test with Streptococcus pneumoniae, 3.1 µg/mL (≈ 9.19 µM); in test [4] it was 2.5 µg/mL (≈ 7.41 µM); with Enterobacter cloacae, 0.1 µg/mL (≈ 0.296 µM). In addition, the MIC in the test on Pseudomonas aeruginosa came to 0.8 µg/mL (≈ 2.37 µM); in the test on Klebsiella pneumoniae, 0.1 µg/mL (≈ 0.296 µM); with Streptococcus pyogenes it was 3.1 µg/mL (≈ 9.19 µM); with Escherichia coli, 0.1 µg/mL (≈ 0.296 µM); with Staphylococcus aureus [6] it was 0.4 µg/mL (≈ 1.19 µM). Also, the Geometric mean MIC over Gram-negative bacteria (µg/mL) in the test with Bacteria [2] stood at 0.17. The “Geometric mean MIC over Gram-positive bacteria (µg/mL)” value in the test on Bacteria [5] is 1.58.

For the compound `CCn1cc(C(=O)O)c(=O)c2cc(F)c(N3CC(C)NC(C)C3)c(F)c21` (stereo unspecified), the MIC in the test on Staphylococcus aureus [1] came to 1.6 µg/mL (≈ 4.38 µM); with Enterococcus faecalis, 6.3 µg/mL (≈ 17.2 µM); in the test with Bacteria [3], 1.6 µg/mL (≈ 4.38 µM); in the test on Streptococcus pneumoniae, 6.3 µg/mL (≈ 17.2 µM); in test [4], 3.8 µg/mL (≈ 10.4 µM); in the test on Enterobacter cloacae, 0.2 µg/mL (≈ 0.547 µM). Further, the MIC in the test with Pseudomonas aeruginosa was found to be 12.5 µg/mL (≈ 34.2 µM); in the test on Klebsiella pneumoniae, 0.4 µg/mL (≈ 1.09 µM); in the test on Streptococcus pyogenes, 6.3 µg/mL (≈ 17.2 µM); in the test on Escherichia coli, 0.2 µg/mL (≈ 0.547 µM); in the test with Staphylococcus aureus [6], 0.8 µg/mL (≈ 2.19 µM). Further, the Geometric mean MIC over Gram-negative bacteria (µg/mL) in the test with Bacteria [2] is 0.79. In addition, the “Geometric mean MIC over Gram-positive bacteria (µg/mL)” value with Bacteria [5] is reported as 3.17.

In the case of `CCn1cc(C(=O)O)c(=O)c2c(N)c(F)c(N3CCNCC3)c(F)c21`, the MIC with Staphylococcus aureus [1] stood at 1.6 µg/mL (≈ 4.54 µM); in the test with Enterococcus faecalis, 1.6 µg/mL (≈ 4.54 µM); with Bacteria [3], 0.4 µg/mL (≈ 1.14 µM); in the test with Streptococcus pneumoniae, 1.6 µg/mL (≈ 4.54 µM); in test [4], 2.5 µg/mL (≈ 7.1 µM); in the test on Enterobacter cloacae it was 0.2 µg/mL (≈ 0.568 µM). Besides, the MIC in the test with Pseudomonas aeruginosa worked out at 0.8 µg/mL (≈ 2.27 µM); with Klebsiella pneumoniae it was 0.2 µg/mL (≈ 0.568 µM); in the test on Streptococcus pyogenes it was 3.1 µg/mL (≈ 8.8 µM); in the test with Escherichia coli, 0.1 µg/mL (≈ 0.284 µM); with Staphylococcus aureus [6] (setting [7]), 0.2 µg/mL (≈ 0.568 µM). Further, the Geometric mean MIC over Gram-negative bacteria (µg/mL) with Bacteria [2] was determined as 0.26. In addition, the “Geometric mean MIC over Gram-positive bacteria (µg/mL)” value in the test on Bacteria [5] turned out to be 1.15.

Take `CCn1cc(C(=O)O)c(=O)c2cc(F)c(N3CCC(N)C3)c(F)c21` (stereo unspecified): the MIC with Staphylococcus aureus [1] turned out to be 0.4 µg/mL (≈ 1.19 µM); in the test with Enterococcus faecalis, 0.4 µg/mL (≈ 1.19 µM); in the test on Bacteria [3], 0.2 µg/mL (≈ 0.593 µM); in the test on Streptococcus pneumoniae, 0.4 µg/mL (≈ 1.19 µM); in test [4], 2.5 µg/mL (≈ 7.41 µM); in the test with Enterobacter cloacae, 0.1 µg/mL (≈ 0.296 µM). Moreover, the MIC in the test on Pseudomonas aeruginosa came out at 0.4 µg/mL (≈ 1.19 µM); with Klebsiella pneumoniae it was 0.2 µg/mL (≈ 0.593 µM); in the test on Streptococcus pyogenes, 0.2 µg/mL (≈ 0.593 µM); in the test on Escherichia coli, 0.1 µg/mL (≈ 0.296 µM); with Staphylococcus aureus [6], 0.1 µg/mL (≈ 0.296 µM). Further, in the test with Bacteria [2], the Geometric mean MIC over Gram-negative bacteria (µg/mL) was determined as 0.17. Further, the “Geometric mean MIC over Gram-positive bacteria (µg/mL)” value in the test on Bacteria [5] was found to be 0.27.
